Measurements reported in ChEMBL document CHEMBL4393701, “Appendix A. dithioloquinolinethiones as new potential multitargeted antibacterial and antifungal agents: Synthesis, biological evaluation and molecular docking studies” (2019).
Converted amounts (≈) assume the structure as drawn.

How the values were obtained:
[1] = tested on: Penicillium cyclopium; assay: Antifungal activity against Penicillium verrucosum var. cyclopium food isolate after 72 hrs by microdilution technique; type: functional
How it was run: (§1)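 Spores were washed off malt agar with 0.85% saline containing 0.1% Tween 80 and adjusted to about 1.0×10^5 per well. Compounds in 5% DMSO were serially diluted (0.001-1.0 mg/ml) in malt broth with inoculum. Plates were shaken at 160 rpm for 72 h at 28 °C. MIC is the lowest concentration without visible growth under a binocular microscope. Three independent experiments in duplicate.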

[2] = tested on: Pseudomonas aeruginosa; assay: Antibacterial activity against Pseudomonas aeruginosa ATCC 27853 after 24 hrs by iodonitrotetrazolium chloride dye based microdilution method; type: functional; conditions: ATCC 27853, 24 h
How it was run: (§2)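 Fresh overnight cultures adjusted spectrophotometrically to 1×10^5 CFU/mL, giving 1.0×10^4 CFU per well in tryptic soy broth. Compounds were dissolved in 5% DMSO and tested at 0.001-1.0 mg/ml by serial dilution; 5% DMSO was the negative control. After 24 h at 37 °C, 0.2 mg/mL INT solution was added for 30 min at 37 °C and OD read at 655 nm. MIC is the lowest concentration giving significant growth inhibition versus the positive control. Duplicates, repeated three times.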

[3] = tested on: Salmonella typhimurium; assay: Antibacterial activity against Salmonella typhimurium ATCC 13311 after 24 hrs by iodonitrotetrazolium chloride dye based microdilution method; type: functional, Salmonella enterica subsp. enterica serovar Typhimurium; conditions: Salmonella enterica, ATCC 13311, 24 h; how it was run: as §2
[4] = tested on: Pseudomonas aeruginosa; assay: Bactericidal activity against Pseudomonas aeruginosa ATCC 27853 incubated for 24 hrs followed by re-plating on tryptic soy broth; type: functional; conditions: ATCC 27853, 24 h
How it was run: (§3)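 Bacteria were grown in tryptic soy broth, 1.0×10^4 CFU per well, with compounds in 5% DMSO at 0.001-1.0 mg/ml for 24 h at 37 °C. Then 10 µL was subcultured into fresh TSB. MBC is the lowest concentration showing no growth after subculture, taken as 99.5% kill of the original inoculum. Duplicates, repeated three times.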

[5] = tested on: Aspergillus versicolor; assay: Antifungal activity against Aspergillus versicolor ATCC 11730 after 72 hrs by microdilution method; type: functional; conditions: ATCC 11730, 72 h; how it was run: as §1
[6] = tested on: Aspergillus ochraceus; assay: Antifungal activity against Aspergillus ochraceus ATCC 12066 after 72 hrs by microdilution technique; type: functional; conditions: ATCC 12066, 72 h; how it was run: as §1
[7] = tested on: Staphylococcus aureus; assay: Bactericidal activity against Staphylococcus aureus ATCC 6538 incubated for 24 hrs followed by re-plating on tryptic soy broth; type: functional; conditions: ATCC 6538, 24 h; how it was run: as §3
[8] = tested on: Listeria monocytogenes; assay: Antibacterial activity against Listeria monocytogenes NCTC 7973 after 24 hrs by iodonitrotetrazolium chloride dye based microdilution method; type: functional; conditions: NCTC 7973, 24 h; how it was run: as §2
[9] = tested on: Salmonella typhimurium; assay: Bactericidal activity against Salmonella typhimurium ATCC 13311 incubated for 24 hrs followed by re-plating on tryptic soy broth; type: functional, Salmonella enterica subsp. enterica serovar Typhimurium; conditions: Salmonella enterica, ATCC 13311, 24 h; how it was run: as §3
[10] = tested on: Aspergillus fumigatus; assay: Antifungal activity against Aspergillus fumigatus ATCC 1022 after 72 hrs by microdilution technique; type: functional; conditions: ATCC 1022, 72 h; how it was run: as §1
[11] = tested on: Enterobacter cloacae; assay: Bactericidal activity against Enterobacter cloacae incubated for 24 hrs followed by re-plating on tryptic soy broth; type: functional; how it was run: as §3
[12] = tested on: Aspergillus niger; assay: Antifungal activity against Aspergillus niger ATCC 6275 after 72 hrs by microdilution technique; type: functional; conditions: ATCC 6275, 72 h; how it was run: as §1
[13] = tested on: Trichoderma viride; assay: Fungicidal activity against Trichoderma viride IAM 5061 incubated for 72 hrs followed by sub-culturing on broth malt medium and measured after 72 hrs; type: functional; conditions: IAM 5061, 72 h
How it was run: (§4)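 After 72 h exposure in malt broth, 2 µL from test wells was subcultured into wells holding 100 µL broth and incubated a further 72 h at 28 °C. MFC is the lowest concentration with no visible growth, taken as 99.5% kill of the original inoculum. Three independent experiments in duplicate.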

[14] = tested on: Escherichia coli; assay: Bactericidal activity against Escherichia coli ATCC 35210 incubated for 24 hrs followed by re-plating on tryptic soy broth; type: functional; conditions: ATCC 35210, 24 h; how it was run: as §3
[15] = tested on: Micrococcus flavus; assay: Antibacterial activity against Micrococcus flavus ATCC 10240 after 24 hrs by iodonitrotetrazolium chloride dye based microdilution method; type: functional; conditions: ATCC 10240, 24 h; how it was run: as §2
[16] = tested on: Micrococcus flavus; assay: Bactericidal activity against Micrococcus flavus ATCC 10240 incubated for 24 hrs followed by re-plating on tryptic soy broth; type: functional; conditions: ATCC 10240, 24 h; how it was run: as §3
[17] = tested on: Staphylococcus aureus; assay: Antibacterial activity against Staphylococcus aureus ATCC 6538 after 24 hrs by iodonitrotetrazolium chloride dye based microdilution method; type: functional; conditions: ATCC 6538, 24 h; how it was run: as §2
[18] = Fungicidal activity against Penicillium funiculosum ATCC 36839 incubated for 72 hrs followed by sub-culturing on broth malt medium and measured after 72 hrs; type: functional; conditions: Talaromyces pinophilus, ATCC 36839, 72 h; how it was run: as §4
[19] = Antifungal activity against Penicillium funiculosum ATCC 36839 after 72 hrs by microdilution technique; type: functional; conditions: Talaromyces pinophilus, ATCC 36839, 72 h; how it was run: as §1
[20] = tested on: Listeria monocytogenes; assay: Bactericidal activity against Listeria monocytogenes NCTC 7973 incubated for 24 hrs followed by re-plating on tryptic soy broth; type: functional; conditions: NCTC 7973, 24 h; how it was run: as §3
[21] = tested on: Bacillus cereus; assay: Bactericidal activity against Bacillus cereus clinical isolate incubated for 24 hrs followed by re-plating on tryptic soy broth; type: functional; how it was run: as §3
[22] = tested on: Penicillium cyclopium; assay: Fungicidal activity against Penicillium verrucosum var. cyclopium food isolate incubated for 72 hrs followed by sub-culturing on broth malt medium and measured after 72 hrs; type: functional; how it was run: as §4
[23] = tested on: Penicillium ochrochloron; assay: Fungicidal activity against Penicillium ochrochloron ATCC 9112 incubated for 72 hrs followed by sub-culturing on broth malt medium and measured after 72 hrs; type: functional; conditions: ATCC 9112, 72 h; how it was run: as §4
[24] = tested on: Aspergillus fumigatus; assay: Fungicidal activity against Aspergillus fumigatus ATCC 1022 incubated for 72 hrs followed by sub-culturing on broth malt medium and measured after 72 hrs; type: functional; conditions: ATCC 1022, 72 h; how it was run: as §4
[25] = tested on: Escherichia coli; assay: Antibacterial activity against Escherichia coli ATCC 35210 after 24 hrs by iodonitrotetrazolium chloride dye based microdilution method; type: functional; conditions: ATCC 35210, 24 h; how it was run: as §2
[26] = tested on: Trichoderma viride; assay: Antifungal activity against Trichoderma viride IAM 5061 after 72 hrs by microdilution technique; type: functional; conditions: IAM 5061, 72 h; how it was run: as §1
[27] = tested on: Aspergillus ochraceus; assay: Fungicidal activity against Aspergillus ochraceus ATCC 12066 incubated for 72 hrs followed by sub-culturing on broth malt medium and measured after 72 hrs; type: functional; conditions: ATCC 12066, 72 h; how it was run: as §4
[28] = tested on: Penicillium ochrochloron; assay: Antifungal activity against Penicillium ochrochloron ATCC 9112 after 72 hrs by microdilution technique; type: functional; conditions: ATCC 9112, 72 h; how it was run: as §1
[29] = tested on: Enterobacter cloacae; assay: Antibacterial activity against Enterobacter cloacae clinical isolate after 24 hrs by iodonitrotetrazolium chloride dye based microdilution method; type: functional; how it was run: as §2
[30] = tested on: Aspergillus versicolor; assay: Fungicidal activity against Aspergillus versicolor ATCC 11730 incubated for 72 hrs followed by sub-culturing on broth malt medium and measured after 72 hrs; type: functional; conditions: ATCC 11730, 72 h; how it was run: as §4
[31] = tested on: Bacillus cereus; assay: Antibacterial activity against Bacillus cereus clinical isolate after 24 hrs by iodonitrotetrazolium chloride dye based microdilution assay; type: functional; how it was run: as §2
[32] = tested on: Aspergillus niger; assay: Fungicidal activity against Aspergillus niger ATCC 6275 incubated for 72 hrs followed by sub-culturing on broth malt medium and measured after 72 hrs; type: functional; conditions: ATCC 6275, 72 h; how it was run: as §4

MIC [1] | MIC [2] | MIC [3] | MIC [5] | MIC [6] | MIC [8] | MIC [10] | MIC [12] | MIC [15] | MIC [17] | MIC [19] | Compound | MBC [4] | MBC [7] | MBC [9] | MBC [11] | MFC [13] | MBC [14] | MBC [16] | MFC [18] | MBC [20] | other results
8.85 ×10⁻² mM | 29.5 µM (≈ 9.13 µg/mL) | 29.5 µM (≈ 9.13 µg/mL) | 5.9 ×10⁻² mM | 11.8 ×10⁻² mM | 29.5 µM (≈ 9.13 µg/mL) | 5.9 ×10⁻² mM | 4.32 ×10⁻² mM | 29.5 µM (≈ 9.13 µg/mL) | 29.5 µM (≈ 9.13 µg/mL) | 11.8 ×10⁻² mM | CCOc1ccc2c(c1)-c1c(ssc1=S)C(C)(C)N2 | 59 µM (≈ 18.3 µg/mL) | 59 µM (≈ 18.3 µg/mL) | 59 µM (≈ 18.3 µg/mL) | 59 µM (≈ 18.3 µg/mL) | 2.95 ×10⁻² mM | 59 µM (≈ 18.3 µg/mL) | 59 µM (≈ 18.3 µg/mL) | 23.6 ×10⁻² mM | 59 µM (≈ 18.3 µg/mL) | MBC [21]: 59 µM (≈ 18.3 µg/mL); MFC [22]: 23.6 ×10⁻² mM; MFC [23]: 1.57 ×10⁻² mM; MFC [24]: 11.8 ×10⁻² mM; MIC [25]: 29.5 µM (≈ 9.13 µg/mL); MIC [26]: 1.18 ×10⁻² mM; MFC [27]: 23.6 ×10⁻² mM; MIC [28]: 0.79 ×10⁻² mM; MIC [29]: 29.5 µM (≈ 9.13 µg/mL); MFC [30]: 11.8 ×10⁻² mM; MIC [31]: 29.5 µM (≈ 9.13 µg/mL); MFC [32]: 11.8 ×10⁻² mM
14.8 ×10⁻² mM | 37.1 µM (≈ 15 µg/mL) | 37.1 µM (≈ 15 µg/mL) | 14.8 ×10⁻² mM | 14.8 ×10⁻² mM | 37.1 µM (≈ 15 µg/mL) | 11.1 ×10⁻² mM | 7.42 ×10⁻² mM | 37.1 µM (≈ 15 µg/mL) | 37.1 µM (≈ 15 µg/mL) | 11.1 ×10⁻² mM | CC1(C)c2ssc(=S)c2-c2ccccc2N1C(=O)CN1C(=O)CCC1=O | 74.2 µM (≈ 30 µg/mL) | 74.2 µM (≈ 30 µg/mL) | 74.2 µM (≈ 30 µg/mL) | 74.2 µM (≈ 30 µg/mL) | 1.98 ×10⁻² mM | 74.2 µM (≈ 30 µg/mL) | 74.2 µM (≈ 30 µg/mL) | 29.7 ×10⁻² mM | 74.2 µM (≈ 30 µg/mL) | MBC [21]: 74.2 µM (≈ 30 µg/mL); MFC [22]: 29.7 ×10⁻² mM; MFC [23]: 1.98 ×10⁻² mM; MFC [24]: 14.8 ×10⁻² mM; MIC [25]: 37.1 µM (≈ 15 µg/mL); MIC [26]: 1.48 ×10⁻² mM; MFC [27]: 29.7 ×10⁻² mM; MIC [28]: 0.99 ×10⁻² mM; MIC [29]: 37.1 µM (≈ 15 µg/mL); MFC [30]: 29.7 ×10⁻² mM; MIC [31]: 37.1 µM (≈ 15 µg/mL); MFC [32]: 14.8 ×10⁻² mM
